Runt-SMMHC FRET = Runt domain-CBFb-SMMHC interaction inhibition; Q01196+Q13951; Cerulean-Runt/Venus-CBFb-SMMHC FRET ratio 530/480, 1 h; inhibition, % at 20 µM; 220,000 compounds, 0.74% hits;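 active means mean inhibition across duplicate retests at 20 µM reaching about 50%, limit read from the data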;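 further: 0% = DMSO wells and 100% = wells with excess untagged CBFb-SMMHC; inhibitors lower the FRET ratio by blocking Runt binding to CBFb-SMMHC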
proKLK7 act = activates the human kallikrein-7 zymogen. AID 652039. purified proKLK7, EDANS-DABCYL substrate fluorescence; 100% is mature enzyme control, 0% vehicle. activation, % at 7 µM. 370,000 compounds, 0.9% hits. P49862;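 active means activation above the mean of all tested compounds plus 3 SD, computed per campaign excluding outliers beyond control limits, cut at about 13% in these data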
Target sequence (P49862 whole entry, looked up): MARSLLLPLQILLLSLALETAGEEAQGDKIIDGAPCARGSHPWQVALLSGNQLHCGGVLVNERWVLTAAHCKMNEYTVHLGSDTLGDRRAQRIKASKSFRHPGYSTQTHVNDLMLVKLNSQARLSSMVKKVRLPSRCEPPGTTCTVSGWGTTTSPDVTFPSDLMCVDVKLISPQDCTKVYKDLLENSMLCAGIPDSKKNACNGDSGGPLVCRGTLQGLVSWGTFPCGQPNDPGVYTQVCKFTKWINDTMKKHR
AI-2 QS mod = modulators of Vibrio harveyi AI-2 quorum sensing system | 300,000 compounds, 0.4% hits | Vibrio harveyi JMH597 AI-2 luminescence/OD600 ratio, 9 h; hits give low values; strain lacks LuxN and CqsS sensors; 0 = neutral-control median | activity change, % at 7.5 µM | AID 2094; in the data active means activity change below about -75%, passing the limit was not always enough; inconclusive means no clear call, values can overlap the other calls;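 further: luminescence divided by OD600 gain over 9 h not by final OD600 alone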
Wee1 degr inh = human Wee1 degradation inhibition, primary screen. HeLa Luc-Wee1K328M stability, luciferase luminescence; 100% = proteasome inhibitor MG132 effect. P30291. AID 1321. 220,000 compounds, 1.2% hits. reporter increase, % at 5 µM;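 active means activation above the mean of all tested compounds plus 3 SD, set per screening run, cut at about 8.8% in these data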;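 further: cells exposed to compound for 20 h before luminescence read; 0% = DMSO alone and 100% = MG132 at 30 µM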
Runt-CBFb FRET = blocks binding of human RUNX1 Runt domain to CBFb; inhibition, % at 20 µM; AID 1496; 220,000 compounds, 0.46% hits; Q01196+Q13951; Cerulean-Runt/Venus-CBFb FRET ratio 530/480, 1 h;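 active means inhibition over about 50% at 20 µM in the single-dose screen, limit read from the data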;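 further: 0% = DMSO wells and 100% = excess unlabeled CBFb competitor control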
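test system = Cerulean-tagged RUNX1 Runt domain (FRET donor) fusion protein | reagent = Venus-CBFb binding partner, 100 nM | incubation = protein complex preformed 1 h, compound exposure 1 h, room temperature, dark | detection = FRET fluorescence | read-out basis = loss of energy transfer signal | controls = 5 µM unlabeled CBFb as full-inhibition high control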
RanGTP-Imp inh = inhibitors of RanGTP-importin-beta interaction, primary screen, biochemical, FRET, CFP-Ran, YFP-importin-beta, homogeneous; cell-free CFP-Ran/YFP-importin-beta FRET ratio; inhibition, % (test concentration not listed); 300,000 compounds, 1.1% hits;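 active means more than half of the replicate wells show a fall in the fluorescence ratio signal beyond about 16%, limit read from the data, passing the limit was not always enough; inconclusive means exactly half of the replicate wells pass the set limit; inactive means fewer than half of replicates pass the limit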;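 further: 0% = DMSO wells and 100% = Ran loaded with GDP instead of GTP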
proKLK7 act conf = confirmation of human kallikrein-7 zymogen activators. shares compounds with proKLK7 act. purified proKLK7, EDANS-DABCYL substrate fluorescence; scaled: vehicle 0, mature enzyme 100. activation, % at 7 µM. 3,200 compounds, 68% hits;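 active means activation, as change over the incubation, above the mean of all tested compounds plus 3 SD, cut at about 13% in these data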
EDANS interfere = counter-screen for kallikrein-7 activators: EDANS-DABCYL optical interference. shares compounds with proKLK7 act. EDANS-DABCYL substrate fluorescence interference, no enzyme, 4 h; solvent 0%, active enzyme control 100%. activation, % at 7 µM. 3,200 compounds, 80% hits. AID 686952;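 active means activation above the all-compound mean plus 3 SD, ignoring values outside control-based bounds, cut at about 4.8% in these data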;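 further: value is the 4 h activation minus the activation read at time zero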
K7 EDANS ctr = optically interferes with EDANS-DABCYL fluorescence, kallikrein-7 activator counter-screen; shares compounds with proKLK7 act; EDANS-DABCYL peptide fluorescence interference, no enzyme; EC50, µM; 250 compounds, 20% hits;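 active means compounds that raise the fluorescence signal in this interference counterscreen, with EC50 at or below 10 µM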;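 further: intact quenched peptide substrate alone read at 355 nm excitation and 520 nm emission; signal is fluorescence gain from T0 to T4 after four hours at room temperature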
The depositor's hits bear a star; i = inactive; ? = inconclusive; . = no result shown. Compounds with a hit are over-represented: about 2.9% of the library has one in this group of screens.

SMILES | Runt-SMMHC FRET | proKLK7 act | AI-2 QS mod | Wee1 degr inh | Runt-CBFb FRET | RanGTP-Imp inh | proKLK7 act conf | EDANS interfere | others
CC(C)NC(=O)c1cc(-n2cnnc2)ccc1Cl | -1 | 0 | -2 | -2 | 1 | ? | . | .
O=C1Nc2ccccc2O/C1=C\c1c(F)cccc1Cl | . | 17* | 10 | . | . | 3 | -69 | -54
CCSc1ccccc1C(=O)NC1CCCCC1 | -8 | -1 | 21 | 1 | 1 | -3 | . | .
O=c1oc2c(CN3CCOCC3)c(O)c(Cl)cc2c2c1CCCC2 | 42 | 53* | 12 | 0 | 105* | 85* | 66* | 67*
CCCn1c(=O)c(C(=O)NCC2CCCO2)c(O)c2ccccc21 (configuration not stated) | -2 | 0 | 2 | -1 | -2 | 4 | . | .
COc1ccc(C(C#N)=Cc2ccc(N(C)CCC#N)cc2)cc1 | . | 0 | . | . | . | . | . | .
COc1ccc(CCNC(=O)c2ccc3c(c2)N(Cc2ccc(C)cc2)CCS3)cc1OC | . | . | 14 | . | . | -1 | . | .
CNc1ccc2ncc(-c3cccc(C(=O)N(C)C)c3)n2n1 | . | 41.9* | . | . | . | . | 39.6* | 41.8*
Cc1ccc(CN2CCSc3ccc(C(=O)NCCCN4CCN(C)CC4)cc32)cc1 | . | 39* | -12 | . | . | 0 | -67 | -78
CCOC(=O)Nc1c2ccccc2nc2ccccc12 | 82* | 14* | 22 | -2 | 65* | 131* | 38* | 43*
CN(C)CCNC(=O)c1ccc2c(c1)N(Cc1ccc(F)cc1)CCS2 | 4 | 62* | -3 | -1 | 4 | 2 | -25 | -22
COc1ccc(-c2ccnc3c(C#N)cnn23)cc1 | 6 | 60* | 11 | 5 | 1 | 3 | 69* | 85*
O=c1oc2c(CN3CCOCC3)c(O)ccc2c2c1CCCC2 | 66* | 52* | 16 | -1 | 42 | 33* | 69* | 64*
CCOc1ccc(/C=C(\C#N)C(=O)Nc2ccccn2)cc1 | . | 0 | 11 | . | . | 2 | . | .
CCCn1c(=N)c(C(=O)NCC2CCCO2)cc2c(=O)n3cccc(C)c3nc21 (configuration not stated) | 38 | 83* | -1 | -1 | 12 | 184* | 5 | 3
CCN(CC)CCCN1C(=O)C2=C(C1=O)C1N(C)c3ccccc3[C@@]13C[C@@H](CO)N(C(=O)CCC(=O)OC)C3=N2 (some centres not stated) | . | 0 | . | . | . | . | . | .
CC(C)(C)NC(=O)C(c1cc2ccccc2o1)n1c(-c2ccc(-c3ccccc3)cc2)nc2ccccc21 (configuration not stated) | . | 25* | . | . | . | . | -73 | -39
Cc1ccc(C2C=C(c3ccccc3OC(F)F)Nc3ncnn32)cc1 (configuration not stated) | 62 | 18* | 6 | 0 | -47 | 6 | 76* | 80*
COc1ccc(Cl)cc1NC(=O)Cn1c(NCCO)nc2ccccc21 | 0 | -1 | 40 | -1 | 0 | -2 | . | .
COC(=O)c1cc(NC(=O)CC(=O)c2cccc(N)c2)cc(C(=O)OC)c1 | . | 15* | . | . | . | . | -1 | 0
CCCC(=O)N1CCC1(C)C(=O)Nc1ccc2nccnc2c1 (configuration not stated) | . | 13* | . | . | . | . | 8 | 8.5*
c1ccc(-c2ccc(-c3ccccn3)s2)nc1 | 4 | 15* | 20 | 6 | -3 | 18* | -19 | -7
O=C(c1ccc2[nH]c(=O)c(=O)[nH]c2c1)N1CCc2ccccc2C1 | . | 6 | 16 | . | . | 4 | . | .
CCOC(=O)c1nn(-c2ccc3c(c2)CCN3C(C)=O)cc1O | -1 | 175* | 35 | 1 | 0 | 1 | -4 | 19*
Brc1ccc(-c2noc(COc3ccc4ccccc4c3)n2)o1 | -5 | 0 | 9 | 3 | -1 | -2 | . | .
SMILES | Runt-SMMHC FRET | proKLK7 act | AI-2 QS mod | Wee1 degr inh | Runt-CBFb FRET | RanGTP-Imp inh | proKLK7 act conf | EDANS interfere | others
Cc1ccc(S(=O)(=O)/C(C#N)=C/c2c(N3CC(C)OC(C)C3)nc3ccccn3c2=O)cc1 (configuration not stated) | -24 | 0 | 22 | -3 | -14 | 2 | . | .
Cc1ccc(S(=O)(=O)c2c(N)n(NC(=O)c3ccco3)c3nc4ccccc4nc23)cc1 | 11 | 46* | 37 | 2 | 2 | . | 4 | 6.0*
O=C(/C=C/c1ccccc1)N1CCC(N2CCC(C(=O)N3CCOCC3)CC2)CC1 | 2 | 0 | 21 | -1 | 1 | 1 | . | .
CN1CCSc2ccc(C(=O)NCc3cccc(F)c3)cc21 | . | 49* | 16 | . | . | -1 | 51* | 1 | K7 EDANS ctr=>70
COCCNC(=O)Cc1c(C)c2cc3c(cc2oc1=O)OC(C)(C)CC3 | . | 13* | 21 | . | . | 0 | 15* | 10.0* | K7 EDANS ctr=>70
COc1ccc2oc3cc(NCCN(C)C)ccc3c(=O)c2c1 | . | 65.8* | . | . | . | . | 79.7* | 78.6*
CCOC(=O)C1=C(C)OC(N)=C(C#N)C1c1ccc(O)c(OC)c1 (configuration not stated) | 14 | 0 | 7 | 0 | 5 | -2 | . | .
CC(C)(C)c1ccc(C(=O)N/N=C/c2ccccn2)cc1 | . | 0 | 52 | . | . | 1 | . | .
Cc1ccc(C2C=C(c3ccc4c(c3)OCO4)Nc3ncnn32)cc1 (configuration not stated) | -14 | 15* | 4 | 1 | -85 | -9 | -15 | 9.2*
COc1cc2c(cc1OC)CN(C(=O)CN1CCN(S(=O)(=O)c3ccccc3Br)CC1)CC2 | . | 30* | 6 | . | . | 3 | 1 | 0
CCN1C(=O)/C(=C\N(C(C)=O)c2ccccc2)OC1=S | 5 | 3 | 21 | 2 | 2 | 3 | . | .
Cc1nc2ccc(S(=O)(=O)NCC(=O)NCc3ccccc3Cl)cc2s1 | . | 0 | . | . | . | . | . | .
N#Cc1cnn2c(-c3ccccc3)ccnc12 | 2 | 45* | 39 | -2 | 0 | 0 | 59* | 66*
Cc1cc(N)n2ncc(-c3cccc(Br)c3)c2n1 | 2 | 2 | . | 5 | -4 | . | . | .
CCOC(=O)N1CCC(NC(=O)c2ccc3c(c2)N(CC)CCS3)CC1 | . | 27* | 19 | 0 | . | -2 | 7 | 5.2*
CCSc1nnc(NC(=O)c2cnccn2)s1 | -2 | . | -2 | . | -1 | 11 | . | .
CCCCOc1ccc(C(=O)NC2CCCCN(Cc3cccc(C(F)(F)F)c3)C2=O)cc1 (configuration not stated) | . | 0 | . | . | . | . | . | .

Source: PubChem
